Reference: ChEMBL document CHEMBL3120090, “High-affinity recognition of HIV-1 frameshift-stimulating RNA alters frameshifting in vitro and interferes with HIV-1 infectivity” (J Med Chem, 2014)
Calls of active or inactive are those of the source. The calls are words filed in the database; no cut-off is given here.

Key:
HEK293FT [1] = assay: Binding affinity to HIV-1 FSS RNA transfected in HEK293FT cells at 50 uM after 36 hrs by Renilla/firefly luciferase reporter gene assay; assay type: cell-based; conditions: Human immunodeficiency virus 1
Outline: (§1)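 HEK293FT cells (1.5 × 10^4/well) transiently transfected with pDualHIV(−1) or in-frame pDualHIV(0) Rluc–FSS–Fluc plasmid (0.2 μg). Compound (0–50 μM) added 5 h later, in triplicate, for 36 h at 37 °C. Fluc/Rluc ratio from lysate, expressed relative to untreated transfected cells (100%). Error is SEM.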

[2] = Binding affinity to HIV-1 FSS RNA in HBS buffer at pH 7.4 by surface plasmon resonance analysis; parameters: species or system Human immunodeficiency virus 1
Outline: (§2)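 RNA captured on SPR chips at low (~300 RU) and high (~1200 RU) density, each measured once. Compound flowed in HBS (0.01 M HEPES, 0.150 M NaCl, pH 7.4) at 60 μL/min over at least five concentrations, each injected at least twice. A 20 s 0.5 or 1 M NaCl pulse regenerated the chip where needed. Reference-subtracted, blank-corrected sensorgrams (association plus dissociation) were globally fit to 1:1 Langmuir; error is standard error of the fit.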

[3] = tested on: Human immunodeficiency virus 1; assay: Binding affinity to HIV-1 FSS RNA in HBS buffer at pH 7.4 assessed as association rate by surface plasmon resonance analysis; outline: as §2
HEK293FT [4] = assay: Binding affinity to HIV-1 FSS RNA transfected in HEK293FT cells after 36 hrs by Renilla/firefly luciferase reporter gene assay; assay type: cell-based; conditions: Human immunodeficiency virus 1; outline: as §1
[5] = tested on: Human immunodeficiency virus 1; assay: (§3) Binding affinity to HIV-1 FSS RNA in HBS buffer at pH 7.4 assessed as dissociation rate by surface plasmon resonance analysis; outline: as §2
[6] = tested on: Human T-lymphotropic virus 2; assay: Binding affinity to HTLV-2 FSS RNA up to 3 uM by surface plasmon resonance analysis
[7] = tested on: Human immunodeficiency virus 1; assay: Antiviral activity against HIV-1 NL4-3 assessed as reduction in viral infectivity in human TZM-bl cells at 40 uM after 48 hrs by firefly luciferase reporter gene assay; assay type: functional
[8] = as §3; parameters: species or system Human immunodeficiency virus 1; outline: as §2
HEK293FT [9] = assay: Binding affinity to HTLV-2 FSS RNA transfected in HEK293FT cells at 1 to 50 uM after 36 hrs by Renilla/firefly luciferase reporter gene assay; assay type: cell-based; conditions: Human T-lymphotropic virus 2
Outline: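 HEK293FT cells transiently transfected with pDualHTLV-2(−1) (Fluc made only via −1 frameshift at the HTLV-2 site) and treated 5 h later with compound (0–50 μM) in triplicate for 36 h at 37 °C. Fluc/Rluc ratio from lysate, relative to untreated transfected cells. Error is SEM.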

[10] = Cytotoxicity against HEK293FT cells assessed as cell viability at >10 uM after 24 hrs by WST-1 assay; assay type: cell-based; conditions: human
Outline: (§4)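 HEK293FT cells at 80% confluence in DMEM/10% FBS exposed to compound (up to 0.5 mM) or a water control, in triplicate, for 24 h at 37 °C. WST-1 reagent then added for 2 h. Absorbance at 450 minus 690 nm, blank-corrected, plotted against concentration. Error is SD of three measurements.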

[11] = Cellular uptake in cytoplasm of HEK293FT cells at 50 uM measured for 12 hrs by fluorescence microscopy; assay type: ADME, cell-based; conditions: human
[12] = Cellular uptake in nucleus of HEK293FT cells at 50 uM measured for 12 hrs by fluorescence microscopy; assay type: ADME, cell-based; conditions: human
[13] = Binding affinity to FSS DNA (unknown origin) after 10 mins by fluorescence titration analysis
Outline: (§5)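 Solution fluorescence titration in 20 mM HEPES, 150 mM NaCl. Compound at 1 μM, titrated with unlabeled HIV-1 FSS RNA (10 μM stock), FSS DNA or yeast tRNA (40 μM stocks). 10 min equilibration after each addition. Quenching of benzo[g]quinoline fluorescence read in triplicate 1 min apart, corrected for dilution; KD from saturable quenching. Error is SD.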

[14] = Binding affinity to yeast tRNA after 10 mins by fluorescence titration analysis; parameters: species or system Saccharomyces cerevisiae; outline: as §5
[15] = Binding affinity to HIV-1 FSS RNA after 10 mins by fluorescence titration analysis; parameters: species or system Human immunodeficiency virus 1; outline: as §5
[16] = Binding affinity to HIV-1 FSS RNA in 20 mM HEPES buffer by surface plasmon resonance analysis in presence of 150 mM NaCl, 5 mM MgCl2 and 0.005 % tween-20; parameters: species or system Human immunodeficiency virus 1
Outline: (§6)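 SPR with HIV-1 FSS RNA captured on low-density (~300 RU) and high-density (~1200 RU) chips. Compound flowed at 50 μL/min in 20 mM HEPES, 150 mM NaCl, 5 mM MgCl2, 0.005% Tween-20. 0.5 or 1 M NaCl regeneration as needed. Each concentration injected at least twice. Kinetic constants and KD from individual fits of reference-subtracted sensorgrams.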

[17] = Selectivity ratio of KD for yeast tRNA to KD for HIV-1 FSS RNA
Outline: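 Ratios of fluorescence-titration KD values (20 mM HEPES, 150 mM NaCl; compound 1 μM): KD for FSS DNA or total yeast tRNA divided by KD for HIV-1 FSS RNA.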

[18] = tested on: Human immunodeficiency virus 1; assay: Antiviral activity against HIV-1 NL4-3 assessed as reduction in viral infectivity in human TZM-bl cells after 48 hrs by firefly luciferase reporter gene assay; assay type: functional, organism-based; conditions: Human immunodeficiency virus 1, NL4-3, TZM-bl
Outline: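 Single-round infectivity of VSV-G pseudotyped HIV-1 (pDHIV3-GFP, NL4-3 genes minus nef/env) made in transfected HEK293T producer cells. Compounds added to producers 4 h post-transfection; virions harvested at 24 h, filtered, normalized by p24 ELISA. TZM-bl cells (10,000/well) infected with 500 pg p24/well in triplicate for 48 h; LTR-driven firefly luciferase luminescence read. EC50 derived from concentration series.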

[19] = tested on: Human immunodeficiency virus 1; assay: Antiviral activity against HIV-1 NL4-3 assessed as reduction in viral production […] after 24 hrs by fluorescence microscopy; assay type: functional, organism-based
Outline: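 HEK293T producer cells transfected with GFP-marked pseudotyped HIV-1 vector plus VSV-G and treated with compound 4 h after transfection. Proviral GFP expression imaged by fluorescence microscopy 24 h after treatment, before virions were harvested.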

[20] = tested on: Human immunodeficiency virus 1; assay: Antiviral activity against HIV-1 NL4-3 infected in TZM-bl cells after 24 hrs
[21] = Binding affinity to HIV-1 FSS RNA in 20 mM HEPES buffer assessed as dissociation rate by surface plasmon resonance analysis in presence of 150 mM NaCl, 5 mM MgCl2 and 0.005 % tween-20; parameters: species or system Human immunodeficiency virus 1; outline: as §6
[22] = tested on: Human immunodeficiency virus 1; assay: Binding affinity to HIV-1 FSS RNA in 20 mM HEPES buffer assessed as association rate by surface plasmon resonance analysis in presence of 150 mM NaCl, 5 mM MgCl2 and 0.005 % tween-20; outline: as §6
[23] = tested on: Human immunodeficiency virus 1; assay: Increase in HIV-1 NL4-3 reverse transcriptase p66/51 level at 10 to 40 uM by Western blotting analysis; assay type: functional, organism-based
Outline: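 Pseudotyped virions from compound-treated producer cells, equal loads by p24 ELISA, pelleted through 20% sucrose at 100,000g. Western blot for RT and p24. Densitometry of nonsaturated bands gave p160/(p66+p51) and total RT/p24 ratios.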

[24] = Cytotoxicity against HEK293FT cells assessed as cell viability at <60 uM after 24 hrs by WST-1 assay; assay type: cell-based; conditions: human; outline: as §4

SMILES	Activity [6]	Activity (HEK293FT [1])	Activity (HEK293FT [4])	Activity [7]	Kd ([2]; read-out: Kd) [nM]	Ka [3]	Dissociation rate constant (koff) [8]	Activity (HEK293FT [9])	Drug uptake [11]	Drug uptake [12]	Kd [15] [nM]	other results
CCc1nc2cc3ccccc3cc2cc1C(=O)N[C@@H](CSSC[C@H](NC(=O)c1cc2cc3ccccc3cc2nc1CC)C(=O)N1CCC[C@H]1C(=O)N[C@@H](Cc1ccccc1)C(=O)NCCCN)C(=O)N1CCC[C@H]1C(=O)N[C@@H](Cc1ccccc1)C(=O)NCCCN			25%		741	1.07 ×10⁴ /M/s	7.92 ×10⁻³ /s	inactive	Active	Active		Activity [10]: Toxic
CCc1nc2cc3ccccc3cc2cc1C(=O)N[C@@H](C/C=C/C[C@H](NC(=O)c1cc2cc3ccccc3cc2nc1CC)C(=O)N1CCC[C@H]1C(=O)N[C@@H](Cc1ccccc1)C(=O)NCCCN)C(=O)N1CCC[C@H]1C(=O)N[C@@H](Cc1ccccc1)C(=O)NCCCN	inactive	> 50%	Dose-dependent effect	>90%	89	3.99 ×10⁴ /M/s	3.75 ×10⁻³ /s	inactive	Active	Active	101	Kd [13]: 118 nM; Kd [14]: 217 nM; Kd [16]: 96 nM; Ratio [17]: 2.14; EC50 [18]: 25.6 µM; Activity [19]: Dose-dependent effect; Activity [20]: Active; Kd [21]: 3.46 ×10⁻³ /s; Ka [22]: 3.68 ×10⁴ /M/s; Activity [23]: Active; Activity [24]: Non-toxic
C=CC[C@H](NC(=O)c1cc2cc3ccccc3cc2nc1CC)C(=O)N1CCC[C@H]1C(=O)N[C@@H](Cc1ccccc1)C(=O)NCCCN	inactive				19500	1.16 ×10³ /M/s	2.25 ×10⁻² /s				409	

More lines, main results first:

Activity [6]	SMILES	Activity (HEK293FT [1])	Activity (HEK293FT [4])	Activity [7]	Kd ([2]; read-out: Kd) [nM]	Ka [3]	Dissociation rate constant (koff) [8]	Activity (HEK293FT [9])	Drug uptake [11]	Drug uptake [12]	Kd [15] [nM]	other results
inactive	NCCCNC(=O)[C@H](Cc1ccccc1)NC(=O)[C@@H]1CCCN1C(=O)[C@@H](N)C/C=C/C[C@H](N)C(=O)N1CCC[C@H]1C(=O)N[C@@H](Cc1ccccc1)C(=O)NCCCN	inactive	inactive	Active								Kd [2]: Not Active; Activity [3]: inactive; Activity [5]: inactive
inactive	CCc1nc2cc3ccccc3cc2cc1C(=O)N[C@@H](C/C=C\C[C@H](N)C(=O)N1CCC[C@H]1C(=O)N[C@@H](Cc1ccccc1)C(=O)NCCCN)C(=O)N1CCC[C@H]1C(=O)N[C@@H](Cc1ccccc1)C(=O)NCCCN				2760	4.58 ×10³ /M/s	1.21 ×10⁻² /s					
inactive	NCCCNC(=O)[C@H](Cc1ccccc1)NC(=O)[C@@H]1CCCN1C(=O)[C@@H](N)C/C=C\C[C@H](N)C(=O)N1CCC[C@H]1C(=O)N[C@@H](Cc1ccccc1)C(=O)NCCCN											
